Sampled rows, rich in hits. Any-hit rate of the full collection: about 2%.
Xi reactivation = activators of X-chromosome reactivation in mouse fibroblasts; XiGFP mouse fibroblasts, % GFP-positive cells imaging, 3 d; cells co-treated with 5-aza-dC sensitizer; scaled so ellipticine positive control = 100%; activation, % at 7.58 µM; 360,000 compounds, 0.055% hits; AID 743238;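 active = mean normalized replicate activation at least 10% and every replicate at or above 10%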;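 also: 0% = median of on-plate neutral control wells and 100% = ellipticine 6 µM median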
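Assay system – SV40-immortalized XiGFP fibroblast cells, line 68-5-11 · Buffer or medium – DMEM supplemented with 5-aza-dC as sensitizing agent · Dosing – one concentration, pinned · Benchmarks – positive control ellipticine, 6 µM final · Times – 3 days compound exposure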
RAD52 anneal inh = inhibitors of human RAD52 DNA annealing; 360,000 compounds, 0.46% hits; inhibition, % at 18.7 µM; recombinant RAD52 DNA annealing, FRET fluorescence;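 active = every replicate showing at least 50% inhibition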
Target sequence (P43351 whole entry, looked up): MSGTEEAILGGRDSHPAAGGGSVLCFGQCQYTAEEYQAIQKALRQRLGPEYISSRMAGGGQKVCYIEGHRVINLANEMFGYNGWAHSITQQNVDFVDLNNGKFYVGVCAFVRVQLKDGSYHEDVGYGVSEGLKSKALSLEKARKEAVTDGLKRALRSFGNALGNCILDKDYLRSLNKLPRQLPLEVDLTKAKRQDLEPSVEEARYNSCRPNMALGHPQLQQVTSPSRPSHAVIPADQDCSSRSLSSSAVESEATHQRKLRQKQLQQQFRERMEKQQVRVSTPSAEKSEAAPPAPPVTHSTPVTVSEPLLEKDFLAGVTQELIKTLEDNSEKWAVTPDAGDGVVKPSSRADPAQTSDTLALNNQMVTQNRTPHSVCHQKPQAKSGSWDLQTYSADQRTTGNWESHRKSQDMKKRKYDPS
RAD54 branch = blocks human RAD54 Holliday junction branch migration; AID 602329; 360,000 compounds, 0.14% hits; inhibition, % at 10.4 µM; FAM/BHQ fluorescence; Q92698;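 active = mean normalized replicate activity at least 40 and at least half of replicates scoring 40 or more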;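 also: 0% = median of neutral control wells and 100% = median of positive control wells; inhibitors cause a drop in the FAM fluorescence signal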
PglD DTNB = PglD (C. jejuni) enzyme inhibition; 360,000 compounds, 0.098% hits; inhibition, % at 12.5 µM; purified PglD enzyme, DTNB colorimetric CoA detection; AID 602405; in the data active = inhibition above about 16%, passing the limit was not always enough
E-sel inducer = E-selectin induction on HUVECs; P16581; activation, % at 7.58 µM; 260,000 compounds, 0.37% hits; HUVEC E-selectin immunofluorescence imaging; normalized: neutral wells 0, TNF-alpha wells 100; AID 686992;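 active = mean E-selectin-positive cell signal at least 10% of the positive control, reached in at least 60% of replicates, without over 20% cell loss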
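Read-out basis: % PE-positive cells; Test system: HUVEC primary endothelial cells; Technique: immunofluorescence imaging; Dosing: single-point compound dose.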
rRNA inh HTS = inhibitors of bacterial rRNA selective over humanized ribosomes. E. coli WT GFP vs humanized-ribosome RFP mutants, fluorescence, 24 h; stronger effect = lower value; DMSO median 0, no signal -100. GFP signal change (wild-type ribosome), % (test concentration not listed). 350,000 compounds, 1.6% hits;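 active = significant combined selectivity score with lowered wild-type GFP, culture density cut under 30%, mutant RFP and density less affected; inactive = any of these conditions unmet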
Active calls of the source: *; i = inactive; u = inconclusive; x = no result shown.

SMILES | Xi reactivation | RAD52 anneal inh | RAD54 branch | PglD DTNB | E-sel inducer | rRNA inh HTS
C[C@H]1CN([C@@H](C)CO)C(=O)c2c(c3ccccc3n2C)-c2ccccc2CO[C@H]1CN(C)C(=O)Nc1cccc(C(F)(F)F)c1 | -0.1 | 9.0 | x | x | 6.2 | -1.0
COc1ccc(NC(=O)N[C@H]2CC[C@@H](CCNC(=O)CN3CCOCC3)O[C@@H]2CO)cc1 | 0.6 | -7.9 | 11.3 | -1.1 | -0.1 | -0.9
C[n+]1c(-c2ccccc2)cc2c(=Cc3ccc([N+](=O)[O-])cc3)c3ccccc3n21 | -0.1 | 2.5 | x | x | 122.3* | -17.6
N#CC1=C(SCC(=O)Nc2nccs2)NC(=O)CC1c1ccccc1 (stereo unspecified) | x | -16.2 | 9.0 | 4.4 | x | -28.1*
CN(c1ccccc1)S(=O)(=O)c1ccc(C(=O)OCC(=O)NCc2cccs2)cc1 | 0.0 | -15.2 | x | x | 1.5 | -5.5
C[C@@H]1CN([C@H](C)CO)S(=O)(=O)c2ccc(-c3cccnc3)cc2O[C@@H]1CN(C)CC1CCOCC1 | 0.4 | -0.6 | 6.3 | 5.8 | -0.2 | 8.6
O=C1NC(=S)S/C1=C\C=C\c1ccc([N+](=O)[O-])o1 | u | -6.7 | 5.2 | -7.2 | 248.1* | -59.6
CCCc1cc(C(=O)N2CCCC(C(=O)c3cccc4ccccc34)C2)n(C)n1 (stereo unspecified) | 0.0 | -5.4 | x | x | x | -9.0
COC(=O)c1sc(-c2ccc(Cl)cc2)cc1NC(=O)c1ccccc1C(=O)O | -0.1 | 2.9 | x | x | 0.6 | x
CS(=O)(=O)N1C[C@H](O)COC[C@H]2O[C@@H](CC(=O)NCc3ccc(-c4ccccc4)cc3)CC[C@@H]21 | 0.1 | 46.9 | 19.6 | 1.3 | 0.3 | -4.6
CC(C)OC(=O)/C(C#N)=C/c1ccc(-c2ccc(SC(F)F)cc2)o1 | -0.1 | x | x | x | x | x
Cn1cc(/C=C/c2cc[n+](C)cc2)c2cc(Cl)ccc21 | 48.6* | i | -344.0 | -15.7 | x | 60.2
CCCNC(=O)N[C@H]1CC[C@H](CCn2cc(C3CCCCC3)nn2)O[C@H]1CO | -0.2 | -3.3 | 9.4 | -0.7 | -0.2 | 0.9
CC(C)OC(=O)NCCOC(=O)Nc1ccc(Cl)cc1 | -0.1 | 6.1 | x | x | -0.1 | -21.2*
O=C(COc1ccc(Br)cc1)N/N=C1/SCC(=O)N1Cc1ccco1 | -0.1 | -13.3 | x | x | -0.3 | -23.4*
CN1c2ccccc2-c2nc3ccccc3n2C1c1ccncc1 (stereo unspecified) | x | -5.2 | -2.0 | 0.6 | x | -23.1*
Cc1noc(C)c1NC(=O)N(C)C[C@H]1OCCCC[C@@H](C)Oc2ccc(NC(=O)Nc3cccc4ccccc34)cc2C(=O)N([C@H](C)CO)C[C@@H]1C | -0.7 | x | -5.0 | -1.5 | 0.0 | 0.9
CCc1ccc(CNC(=O)C2CCC(=O)N2C2CCCCC2)cc1 (stereo unspecified) | x | x | 3.1 | 4.1 | x | x
CN(C)C(=O)CN1c2cccc3cccc(c23)S1(=O)=O | 0.0 | -10.1 | -1.0 | -4.5 | 0.1 | 10.9
COc1ccc2[nH]c(=O)c(CN(c3ccccc3)S(=O)(=O)c3ccccc3)cc2c1 | 0.3 | -26.1 | -14.9 | -5.0 | 86.4* | 11.0
O=C(C[C@H]1CC[C@@H](NC(=O)c2cccc(F)c2)[C@H](CO)O1)NCCN1CCCC1 | -0.2 | -13.5 | -2.4 | 6.3 | -0.7 | -0.9
C/C(=N\NC(=O)C1CCCC1)c1ccc(Cl)cc1 | 0.0 | -10.4 | 9.8 | 4.6 | -0.1 | 14.4
CO[C@@H]1CN(C)C(=O)c2ccc(NC(=O)C3CCC3)cc2OC[C@H](C)N(Cc2ccccn2)C[C@H]1C | -0.1 | -19.7 | 2.8 | 0.4 | -0.2 | -0.7
Fc1ccc(-n2c(-c3cccs3)nc3nc4ccccc4nc32)cc1 | 0.1 | x | x | x | 35.9* | x
COc1ccc(S(=O)(=O)Nc2ccc3c(c2)C(=O)N([C@@H](C)CO)C[C@@H](C)[C@@H](CN(C)Cc2ccc(Cl)c(Cl)c2)O3)cc1 | 0.0 | 22.1 | -5.8 | 2.5 | 42.4* | -5.3
SMILES | Xi reactivation | RAD52 anneal inh | RAD54 branch | PglD DTNB | E-sel inducer | rRNA inh HTS
Cc1noc(C)c1NC(=O)Nc1ccc2c(c1)CC(=O)N([C@@H](C)CO)C[C@H](C)[C@@H](CN(C)C(=O)Nc1ccc(F)cc1)O2 | 0.1 | 4.4 | 6.9 | 0.2 | 72.5* | 6.7
Cc1c(CN(C)C)c2c(n1Cc1ccccc1)C(=O)c1ccc(Br)cc1-2 | x | x | 20.0 | 8.3 | x | x
COCCCNC(=O)c1ccc2c(=O)n(Cc3ccc(Cl)cc3)c(=S)[nH]c2c1 | 0.1 | -8.6 | -10.0 | -0.3 | 48.6* | 2.4
CCn1c(=S)sc2c(=O)n(-c3ccccc3)c(=S)[nH]c21 | 0.1 | 4.7 | x | x | 1.2 | -29.9*
O=C(NNS(=O)(=O)c1ccc(Cl)cc1)c1cc(-c2ccccc2)nc2ccccc12 | 0.1 | -28.3 | -3.8 | 2.1 | x | -30.8*
CCCNC(=O)C[C@H]1CC[C@@H]2[C@H](COc3ccc(NC(=O)c4ccc(C(F)(F)F)cc4)cc3C(=O)N2C)O1 | 0.2 | 15.2 | -5.4 | -0.2 | -0.1 | -3.5
NC(=O)c1ccc(SCC(=O)OCC(=O)N2CCCCC2)c([N+](=O)[O-])c1 | 0.1 | 5.1 | x | x | x | -5.5
C/C=C/c1cnc2c(c1)C(=O)N([C@H](C)CO)C[C@@H](C)[C@H](CN(C)C(=O)Nc1ccc(F)cc1)O2 | -1.2 | -10.5 | 2.8 | 6.6 | 0.3 | 6.0
CNC[C@H]1OCCCC[C@@H](C)Oc2ccc(NS(=O)(=O)c3ccccc3)cc2C(=O)N([C@H](C)CO)C[C@H]1C | 0.3 | -6.6 | 7.5 | 4.8 | 0.1 | -1.1
O=C(C[C@@H]1CC[C@@H]2[C@H](COC[C@@H](O)CN2S(=O)(=O)c2ccccc2)O1)NCc1ccc(-c2ccccc2)cc1 | 0.0 | 89.2* | -5.5 | 0.4 | 0.3 | -8.1
C=Cc1cnc([N+](=O)[O-])n1C | 88.3* | 10.7 | -3.1 | -1.6 | 0.2 | -10.5
C[C@H](CO)N1C[C@H](C)[C@H](CN(C)Cc2ccc(Oc3ccccc3)cc2)Oc2ccc(NC(=O)CCCCCC(=O)Nc3ccccc3N)cc2CC1=O | 1.1 | 17.5 | -2.2 | 1.9 | 49.8* | -4.6
O=C(C[C@H]1C=C[C@@H](NC(=O)c2cccc(F)c2)[C@@H](CO)O1)Nc1nccs1 | 0.0 | -18.2 | -4.5 | 4.6 | -0.1 | -3.5
C[C@@H]1CN([C@H](C)CO)S(=O)(=O)c2ccc(C3=CCCC3)cc2O[C@H]1CN(C)C(=O)C1CC1 | 0.2 | x | x | x | 0.0 | 0.7

Screening results (PubChem BioAssay)
